The results in this text go back to ChEMBL document CHEMBL1148118, “Immunomodulatory proanthocyanidins from Ecdysanthera utilis” (J Nat Prod, 2002).

The structures appear in SMILES notation. Calls of active or inactive are those of the source. No cut-off for these calls is given here.

Holding throughout (type): functional, cell-based
For assay [1], the system named is PBMC. The experiment in a line: Inhibition of PHA-stimulated human PBMC proliferation assessed as [3H]thymidine uptake after 3 days by scintillation counting. An outline of the steps: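 Ficoll-Hypaque-isolated human PBMC at 2 × 10^6 cells/mL in RPMI-1640 with 2% FCS, 100 µL/well, with or without 5 µg/mL PHA plus test compound. Incubated 3 days at 37 °C in 5% CO2. 3H-thymidine (1 µCi/well) was then added for 16 h, and cells were harvested onto glass-fiber filters for scintillation counting. % inhibition = (control CPM − treated CPM)/control CPM × 100. DMSO 0.1% vehicle.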

For assay [2], the system named is PBMC. The experiment in a line: Immunomodulatory activity in PHA-stimulated human PBMC assessed as inhibition of IFN-gamma production after 3 days by enzyme immuno assay. The essentials: (§1)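 Human PBMC isolated by Ficoll-Hypaque density gradient, resuspended in RPMI-1640 with 2% FCS and penicillin/streptomycin. 2 × 10^5 cells/well cultured with PHA (5 µg/mL) plus 0, 6, 12.5, 25, 50 or 100 µM compound for 3 days. IL-2 and IFN-γ measured in the supernatants by EIA. Each point is the mean of three independent experiments.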

For assay [3], the system named is PBMC. The experiment in a line: Immunomodulatory activity in PHA-stimulated human PBMC assessed as inhibition of IL2 production after 3 days by enzyme immuno assay. An outline of the steps: as §1

With `Oc1cc(O)c2c(c1)O[C@H](c1ccc(O)c(O)c1)[C@H](O)C2`, the outcome with PBMC [1] was inactive.
Turning to `Oc1cc(O)c2c(c1)O[C@H](c1ccc(O)c(O)c1)[C@H](O)[C@H]2c1c(O)cc(O)c2c1O[C@H](c1ccc(O)c(O)c1)[C@H](O)C2`, in the assay with PBMC [1], the result was inactive.
Turning to `Oc1cc(O)c2c(c1)O[C@@]1(c3ccc(O)c(O)c3)Oc3cc(O)c4c(c3[C@@H]2[C@H]1O)O[C@H](c1ccc(O)c(O)c1)[C@@H](O)C4` [PROANTHOCYANIDIN A1], the Activity result in the assay on PBMC [2] and in the assay with PBMC [3] was “Dose-dependent effect” each time. Besides, the IC50 with PBMC [2] (72 h) came to 5.1 µM; with PBMC [3] (72 h), 25 µM; in the assay with PBMC [1], 30.6 µM.
As to `Oc1cc(O)c2c(c1)O[C@@]1(c3ccc(O)c(O)c3)Oc3cc(O)c4c(c3[C@@H]2[C@H]1O)O[C@H](c1ccc(O)c(O)c1)[C@H](O)C4`, the outcome in the assay with PBMC [1] was inactive.
Same read-out and setting: the value for `Oc1cc(O)c2c(c1)O[C@H](c1ccc(O)c(O)c1)[C@H](O)[C@H]2c1c(O)cc(O)c2c1O[C@@]1(c3ccc(O)c(O)c3)Oc3cc(O)c4c(c3[C@@H]2[C@H]1O)O[C@H](c1ccc(O)c(O)c1)[C@H](O)[C@@H]4c1c(O)cc(O)c2c1O[C@H](c1ccc(O)c(O)c1)[C@H](O)C2` was “inactive”.
Still for that read-out and setting: the entry for `Oc1cc(O)c2c(c1)O[C@@]1(c3ccc(O)c(O)c3)Oc3cc(O)c4c(c3[C@@H]2[C@H]1O)O[C@@]1(c2ccc(O)c(O)c2)Oc2cc(O)c3c(c2[C@@H]4[C@@H]1O)O[C@H](c1ccc(O)c(O)c1)[C@H](O)C3` is “inactive”; for `Oc1cc(O)c2c(c1)O[C@@]1(c3ccc(O)c(O)c3)Oc3cc(O)c4c(c3[C@@H]2[C@H]1O)O[C@H](c1ccc(O)c(O)c1)[C@H](O)[C@@H]4c1c(O)cc(O)c2c1O[C@H](c1ccc(O)c(O)c1)[C@H](O)C2` it is “inactive”.
